The record followed here is ChEMBL document CHEMBL2010794, “Discovery of nor-seco himbacine analogs as thrombin receptor antagonists” (Bioorg Med Chem Lett, 2012).

Data set [1] can be described thus: AUC (0 to 24 hrs) in cynomolgus monkey plasma at 1 mg/kg, po. The class given is ADME, organism-based, Macaca fascicularis. More on the design: time < 24 hr, dose 1 mg/kg, route oral.
Data set [2] can be described thus: Tmax in cynomolgus monkey at 1 mg/kg, po and 1 mg/kg, iv. The class given is ADME, organism-based, Macaca fascicularis. To be noted: in vivo. In short, it runs like this:
(§1)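 Full cynomolgus PK study: 1 mg/kg oral in 0.4% methylcellulose and 1 mg/kg intravenous in 20% HPBCD; AUC, oral Cmax, Tmax, half-life, Vd(ss) and clearance derived from plasma concentrations.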

A short description of data set [3]: AUC (0 to 24 hrs) in cynomolgus monkey at 1 mg/kg, po and 1 mg/kg, iv. It is filed as ADME, organism-based, Macaca fascicularis. To be noted: plasma. A digest of the protocol: as §1
Data set [4] is described as follows: Clearance in cynomolgus monkey at 1 mg/kg, po and 1 mg/kg, iv. The class given is ADME, organism-based, Macaca fascicularis. To be noted: in vivo. In short, it runs like this:
as §1

Data set [5] can be described thus: Half life in cynomolgus monkey at 1 mg/kg, po and 1 mg/kg, iv. It is filed as ADME, organism-based, Macaca fascicularis. To be noted: in vivo. In short, it runs like this: as §1
Another data set deals with Cynomolgus monkey. Kind of data set: Ex-vivo inhibition of PAR1 in cynomolgus monkey assessed as inhibition of haTRAP-induced platelet aggregation at 1 mg/kg, po at 24 hrs by aggregometry. The class given is functional. To be noted: Macaca fascicularis. A digest of the protocol: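 Cynomolgus monkeys dosed orally in 20% PEG-HPBCD (hydrochloride salt for the 7a-hydroxy series); blood sampled at various times up to 24 h; haTRAP added to whole blood at 1 µM to trigger aggregation, measured by aggregometer; result given as % reduction in haTRAP-induced aggregation at the stated dose and time.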

Data set [6] is described as follows: Volume of distribution at steady state in cynomolgus monkey at 1 mg/kg, po and 1 mg/kg, iv. To be noted: in vivo, read-out: Vdss. The class given is ADME, organism-based, Macaca fascicularis. A digest of the protocol:
as §1

The nature of data set [7]: Oral bioavailability in cynomolgus monkey at 1 mg/kg. It is filed as ADME, organism-based, Macaca fascicularis. To be noted: in vivo. A digest of the protocol: as §1
A short description of data set [8]: Cmax in cynomolgus monkey at 1 mg/kg, po. The class given is ADME, organism-based, Macaca fascicularis. More on the design: dose 1 mg/kg, route oral. To be noted: in vivo. In short, it runs like this:
as §1

What is called AUC(0-t) is the area under the concentration-time curve up to a stated or last time point. As a reminder, the Tmax is the time at which the peak concentration occurs. As a reminder, the half-life is the time needed for the level to fall by half in the phase considered. The inhibition in vivo is the relative decrease from the control value, in per cent. Usually bioavailability stands for dose-corrected exposure relative to a reference, in per cent. The term Cmax denotes the highest concentration seen after dosing.

`CC[C@H]1[C@H](/C=C/c2ccc(-c3ccccc3)cn2)[C@@H]2[C@@H](C)OC(=O)[C@]2(O)C[C@@H]1C.Cl`: the AUC(0-t) at 24 h in data set [1] amounted to 3820 ng·h/mL. Moreover, the Tmax in data set [2] amounted to 1 h. Further, the AUC(0-t) in data set [3] turned out to be 3980 ng·h/mL. Also, the clearance in data set [4] came to 3.3 mL/min/kg. This molecule also showed a half-life in data set [5] of 10.7 h. Also, the inhibition in vivo at 1 mg/kg in the data set with Cynomolgus monkey was determined as 65%. In [6], the Vd worked out at 1.5 L/kg. In data set [7], the bioavailability was 78%. The molecule also displayed a Cmax in [8] of 397 ng/mL.
